Reference: ChEMBL document CHEMBL4665845, “CRISPR-Cas9 Genome-Wide Knockout Screen Identifies Mechanism of Selective Activity of Dehydrofalcarinol in Mesenchymal Stem-like Triple-Negative Breast Cancer Cells” (2020)

Experiments:
Type in all cases: functional
[1] = tested on: BT-549; assay: Growth inhibition of human BT-549 cells after 48 hrs by SRB assay
[2] = tested on: MDA-MB-231; assay: Growth inhibition of human MDA-MB-231 cells after 48 hrs by SRB assay
How it was run: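 Cells were exposed to compound for 48 h, and growth was read by sulforhodamine B staining. TGI (total growth inhibition concentration, μM) was taken from concentration–response curves, n = 3, means ± SEM. MDA-MB-231 cells were grown in IMEM with 10% FBS at 37 °C in 5% CO2.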

[3] = species: Homo sapiens; assay: Selectivity index, ratio of TGI for growth inhibitor of human BT-549 to TGI for growth inhibitor of human MDA-MB-231

## C=C[C@@H](O)C#CC#C[C@@H](O)/C=C\CCCCCCC [FALCARINDIOL]
[1]
  TGI: 9 µM
[2]
  TGI: 6 µM
[3]
  Selectivity Index: 1.5

## C=CCCC/C=C\[C@H](O)C#CC#C[C@H](O)C=C
[1]
  TGI: 29 µM
[2]
  TGI: 12 µM
[3]
  Selectivity Index: 2.4

## C=CCCCCCC(O)/C=C/C#CC#C[C@@H](O)C=C (single isomer, unassigned) [DENDROARBOREOL B]
[1]
  TGI: 1.1 µM
[2]
  TGI: 0.16 µM
[3]
  Selectivity Index: 6.9

## C=CCCCCC/C=C\CC#CC#CC(O)CC (stereo unspecified)
[1]
  TGI: 7 µM
[2]
  TGI: 3.3 µM
[3]
  Selectivity Index: 2.1

## C=CCCC/C=C\C(C#CC#C[C@H](O)C=C)OC(C)=O (stereo partly specified)
[1]
  TGI: 2 µM
[2]
  TGI: 2.5 µM
[3]
  Selectivity Index: 0.8

## C=CCCC/C=C\CC#CC#CC(O)C=C (mixture of isomers)
[1]
  TGI: 2.4 µM
[2]
  TGI: 0.49 µM
[3]
  Selectivity Index: 4.9

## C=C[C@@H](O)C#CC#CC/C=C\CCCCCCC
[1]
  TGI: 9 µM
[2]
  TGI: 6 µM
[3]
  Selectivity Index: 1.5
